Entries after “also recorded” stand apart in the source; their conditions may differ. Like-named read-outs stand apart in the source and are kept apart here.

Data set [1] has as its target T1, bovine plasma amine oxidase (BPAO) (Bos taurus, UniProt Q29437).
T1 sequence (Q29437 17-762): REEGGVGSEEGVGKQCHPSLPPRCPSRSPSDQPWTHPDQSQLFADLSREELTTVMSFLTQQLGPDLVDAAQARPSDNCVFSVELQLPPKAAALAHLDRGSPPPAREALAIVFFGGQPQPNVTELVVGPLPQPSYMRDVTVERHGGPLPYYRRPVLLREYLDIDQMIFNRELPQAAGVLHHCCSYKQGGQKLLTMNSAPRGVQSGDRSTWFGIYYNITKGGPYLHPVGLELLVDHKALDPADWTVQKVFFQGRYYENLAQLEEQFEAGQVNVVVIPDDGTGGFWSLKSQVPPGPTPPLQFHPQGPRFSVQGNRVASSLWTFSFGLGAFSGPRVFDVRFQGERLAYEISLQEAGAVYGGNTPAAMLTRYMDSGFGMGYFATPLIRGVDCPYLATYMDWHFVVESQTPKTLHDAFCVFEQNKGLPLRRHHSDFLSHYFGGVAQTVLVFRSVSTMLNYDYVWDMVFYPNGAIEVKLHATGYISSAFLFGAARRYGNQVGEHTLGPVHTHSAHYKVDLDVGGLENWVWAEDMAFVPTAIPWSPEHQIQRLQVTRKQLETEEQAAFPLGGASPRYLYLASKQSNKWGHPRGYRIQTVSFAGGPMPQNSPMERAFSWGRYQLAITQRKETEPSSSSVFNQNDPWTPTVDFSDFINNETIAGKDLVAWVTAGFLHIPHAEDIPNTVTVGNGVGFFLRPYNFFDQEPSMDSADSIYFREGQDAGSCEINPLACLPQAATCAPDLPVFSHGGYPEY
As to the kind of experiment: Substrate activity with BPAO. Type of data set: biochemical. The note with it: kcat/Km relative to BA = 1.

For data set [2], the system named is rat liver monoamine oxidase (MAO-B). The data set can be described thus: Selectivity: initial oxidation velocity with rat liver MAO-B. Type of data set: biochemical. The note with it: for V0: 30 °C, 250 nm, rat liver mitochondria. The method, boiled down:
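MAO-B source: isolated rat liver mitochondria, protein by biuret (BSA standard). Thawed suspension in mannitol/sucrose/MOPS pH 7.4 diluted with 0.1 M pH 7.2 phosphate containing 0.25% Triton X-100, warmed to 30 °C. Aliquot added to 20 µM test amine (0.1 M phosphate) or 5 mM benzylamine (50 mM phosphate). A250 followed 30 s at 30 °C; rates via extinction coefficients.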

The target in data set [3] is T2, BPAO (Bos taurus, UniProt Q29437).
T2 sequence (Q29437 17-762): T1 sequence (Q29437 17-762)
The data set can be described thus: Selectivity: initial oxidation velocity with BPAO. In kind it is biochemical, bovine. Conditions: for V0: 30 °C, 250 nm. The method, boiled down:
(§1)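 Purified enzyme was diluted into 20 µM fluorogenic amine substrate in 0.1 M pH 7.2 phosphate buffer, or into 5 mM benzylamine in 50 mM pH 7.2 phosphate buffer, at 30 °C. Absorbance at 250 nm was followed for 30 s. Slopes were converted to nM s−1 using extinction coefficients of the aldehyde products at 250 nm.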

Data set [4] addresses Arthrobacter globiformis amine oxidase (AGAO) (Arthrobacter globiformis, UniProt P46881). As to the kind of experiment: Selectivity: initial oxidation velocity with AGAO. Type of data set: biochemical. Conditions: for V0: 30 °C, 250 nm. In short, it runs like this: as §1
The target of data set [5] is T3, Pichia pastoris lysyl oxidase (PPLO) (Komagataella pastoris, UniProt Q96X16).
T3 sequence (Q96X16 19-787): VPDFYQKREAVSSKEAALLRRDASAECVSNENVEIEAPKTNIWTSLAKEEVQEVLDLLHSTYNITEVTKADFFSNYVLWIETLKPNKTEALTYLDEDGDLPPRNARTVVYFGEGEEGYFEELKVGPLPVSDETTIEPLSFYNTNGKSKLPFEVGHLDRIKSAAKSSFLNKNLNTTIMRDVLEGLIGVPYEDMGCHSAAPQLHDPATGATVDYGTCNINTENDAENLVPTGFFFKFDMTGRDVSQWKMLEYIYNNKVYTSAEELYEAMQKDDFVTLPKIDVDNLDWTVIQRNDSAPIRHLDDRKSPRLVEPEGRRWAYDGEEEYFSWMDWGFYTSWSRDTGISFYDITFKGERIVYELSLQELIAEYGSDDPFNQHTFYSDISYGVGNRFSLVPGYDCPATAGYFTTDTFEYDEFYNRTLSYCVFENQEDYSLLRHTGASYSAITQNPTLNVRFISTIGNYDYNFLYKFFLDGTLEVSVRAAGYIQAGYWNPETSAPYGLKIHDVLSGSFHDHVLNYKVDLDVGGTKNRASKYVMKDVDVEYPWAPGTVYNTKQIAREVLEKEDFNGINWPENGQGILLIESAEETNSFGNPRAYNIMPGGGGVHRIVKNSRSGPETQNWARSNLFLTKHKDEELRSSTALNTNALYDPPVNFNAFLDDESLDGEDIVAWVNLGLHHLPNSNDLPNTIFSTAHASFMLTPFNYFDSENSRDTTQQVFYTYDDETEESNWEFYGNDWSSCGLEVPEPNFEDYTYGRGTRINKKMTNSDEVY
As to the kind of experiment: Selectivity: initial oxidation velocity with PPLO. Conditions: for V0: 30 °C, 250 nm. Type of data set: biochemical. The method, boiled down:
as §1

The target in data set [6] is T4, porcine kidney diamine oxidase (pkDAO) (Sus scrofa, UniProt Q9TRC7).
T4 sequence (Q9TRC7 25-755): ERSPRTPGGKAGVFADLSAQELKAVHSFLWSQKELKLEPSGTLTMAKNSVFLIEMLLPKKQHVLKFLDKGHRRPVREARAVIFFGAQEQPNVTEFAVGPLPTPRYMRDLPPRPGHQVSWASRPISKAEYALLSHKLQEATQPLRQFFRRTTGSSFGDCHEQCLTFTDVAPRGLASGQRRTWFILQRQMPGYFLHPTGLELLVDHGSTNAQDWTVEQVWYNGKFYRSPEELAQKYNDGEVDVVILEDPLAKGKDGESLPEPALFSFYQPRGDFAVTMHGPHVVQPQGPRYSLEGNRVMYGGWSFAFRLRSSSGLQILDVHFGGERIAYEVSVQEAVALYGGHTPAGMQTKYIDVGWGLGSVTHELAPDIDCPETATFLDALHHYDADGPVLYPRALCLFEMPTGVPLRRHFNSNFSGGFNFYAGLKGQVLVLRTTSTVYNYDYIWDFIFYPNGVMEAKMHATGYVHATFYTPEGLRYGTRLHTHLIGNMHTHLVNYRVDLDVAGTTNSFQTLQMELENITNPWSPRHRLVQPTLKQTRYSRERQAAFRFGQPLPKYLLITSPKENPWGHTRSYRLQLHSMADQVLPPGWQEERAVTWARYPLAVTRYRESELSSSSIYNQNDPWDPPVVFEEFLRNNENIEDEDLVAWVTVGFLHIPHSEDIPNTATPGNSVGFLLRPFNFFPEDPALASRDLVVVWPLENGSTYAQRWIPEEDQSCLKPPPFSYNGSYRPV
As to the kind of experiment: Selectivity: initial oxidation velocity with pkDAO. In kind it is biochemical. Conditions: for V0: 37 °C, 250 nm. The method, boiled down:
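Porcine kidney DAO (from 10 mg/mL stock) in 0.1 M pH 7.2 phosphate buffer, equilibrated at 37 °C. Test amine (final 20 µM) or p-xylylenediamine (final 1.5 mM) was added. Absorbance at 250 nm was read for 30 s at 37 °C. Rates were computed using a literature extinction coefficient for p-(aminomethyl)benzaldehyde.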

Data set [7] concerns the target T2, BPAO. As to the kind of experiment: Inhibition of BPAO evaluated with the new fluorometric assay. Type of data set: biochemical, bovine. In short, it runs like this:
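BPAO (50 nM) in 0.1 M pH 7.2 phosphate buffer, held 5 min at 2 °C, then given test inhibitor (final 1–10 µM; repeat at 30 °C with 0.125–2 µM). Aliquots taken over time and assayed at 30 °C: 10 µM fluorogenic amine substrate, emission 453 nm (λex 350 nm), 30 s. Residual activity relative to an inhibitor-free control; t1/2 per concentration fed Kitz–Wilson plot.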

Data set [8] deals with T2, BPAO. Conditions: ref 8d, cited from earlier work.
The next data set is described as follows: Solubility. Type of data set: physicochemical.
Setting [9] is: BA 5 mM in 50 mM pH 7.2 phosphate buffer.
[10] abbreviates: 12 20 µM in 0.1 M pH 7.2 phosphate buffer.

In the case of `CN(C)CCOc1ccc2cc(CN)ccc2c1.Cl.Cl` [compound 11, (2-(6-(Aminomethyl)naphthalen-2-yloxy)ethyl)dimethylamine dihydrochloride], the relative activity in data set [1] (fluorescence spectrophotometry) is 3.1×10^3.

On to `CNCCOc1ccc2cc(CN)ccc2c1.Cl.Cl` [compound 10, (2-(6-(Aminomethyl)naphthalen-2-yloxy)ethyl)methylamine dihydrochloride], for which the relative activity in data set [1] (fluorescence spectrophotometry) is reported as 1.5×10^3.

In the case of `NCc1ccccc1` [BA, benzylamine, reference compound], the V0 in [2] (setting [9]) was 103.1 nM/s; at BPAO [3] (setting [9]), 82.8 nM/s; in data set [4] (setting [9]) it was 54.7 nM/s; in data set [5] (setting [9]), 67.2 nM/s. In [1] (UV-vis spectrophotometry), this compound registered a relative activity of 1.

As for `NCc1ccc(CN)cc1` [PXDA, p-xylylenediamine, reference compound], the V0 in data set [6] (PXDA 1.5 mM in 0.1 M pH 7.2 phosphate buffer) is 51.8 nM/s.

Take `C[N+](C)(C)CCOc1ccc2cc(CN)ccc2c1.Cl.[Cl-]` [compound 12, (2-(6-(Aminomethyl)naphthalen-2-yloxy)ethyl)trimethylammonium chloride hydrochloride]: the “substrate activity with MAO-B (in words)” value in [2] is given as “no significant substrate activity”; in data set [2] (listed as ANETA) it was “not a substrate”. Moreover, the V0 in [2] (setting [10]) came to 0.6 nM/s; on BPAO [3] (setting [10]) it was 62.3 nM/s; in data set [6] (setting [10]) it was 1.0 nM/s; in data set [4] (setting [10]), 1.3 nM/s; in data set [5] (setting [10]), 24.8 nM/s. Also, in [1] (fluorescence spectrophotometry), the relative activity was 5.4×10^3. In addition, the “substrate activity with BPAO (in words)” value on BPAO [3] is on record as “metabolized quickly”; at BPAO [3] (listed as ANETA), “good substrate”. The “substrate activity with pkDAO (in words)” value in data set [6] is given as “no significant substrate activity”; in data set [6] (listed as ANETA), “not a substrate”. Besides, the “substrate activity with AGAO (in words)” value in data set [4] is “no significant substrate activity”. Also, the “substrate activity with PPLO (in words)” value in data set [5] (compared with BPAO) is on record as “comparable rate”.

For the compound `C=C=CCN` [compound 29, 1-Amino-2,3-butadiene], the “slope of the Kitz and Wilson plot” value on BPAO [7] (inactivation at 2 °C, BPAO 50 nM) is listed as 10.8; at BPAO [8] (BA assay, 2 °C) it was 10.2. In addition, the IC50 on BPAO [7] (read-out: 5 min IC50, 30 °C) was 250 nM; at BPAO [7] (read-out: 10 min IC50, 30 °C) it was 125 nM; at BPAO [8] (read-out: 5 min IC50, BA assay with 1 µM BPAO, previous estimation) it was 1250 nM.

Consider `COc1ccc2cc(CN)ccc2c1.Cl` [compound 1, 6-Methoxy-2-naphthalenemethaneamine hydrochloride], for which the relative activity in [1] (UV-vis spectrophotometry) and in [1] (fluorescence spectrophotometry) was 2.2 throughout. Also, the “solubility (in words)” value in the data set “Solubility” is listed as “poor solubility; also recorded: poorly soluble”.

As to `Cl.Cl.NCCOc1ccc2cc(CN)ccc2c1` [compound 9, 2-(6-(Aminomethyl)naphthalen-2-yloxy)ethylamine dihydrochloride], the relative activity in data set [1] (fluorescence spectrophotometry) is 2.9×10^2.

For orientation: IC50 means the concentration that inhibits the measured activity by half.
